Laboratory results from PubChem BioAssay AID822 (SRMLSC, 2007).
Activity calls are given as the source filed them.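 The calls were made as follows: active = half-maximal effective dose for blocking growth of human endothelial cells at most 100 µM; inactive = the rest.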

Test system: HUVEC proliferation, viability ATP luminescence
Assay: HUVEC proliferation inhibition, dose response, cell-based, ATP luminescence (AID 822);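 also: cells exposed to compound for 72 h before the ATP read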
In short: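 Assay system: HUVEC primary endothelial cells, low passage (≤12) | Doses: 0.039–20 µM, 0.2% DMSO | Incubation: 72 h compound exposure at 37 °C | Detection: CellTiter-Glo ATP luminescence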

Row | Structure (SMILES) | EC50
1 | COc1ccccc1-c1nnc2n1N=C(c1ccc(O)c(O)c1)CS2 | 0.847 µM
2 | c1ccc(-c2noc(-c3ccc4c(c3)OCO4)n2)nc1 | 2.47 µM
3 | CCOC(=O)c1cc2c(N)c(C(=O)c3cc(C#N)c(SC)nc3C)sc2nc1C | 5.27 µM
4 | OC(C#Cc1ccccn1)c1cccs1 (configuration not stated) | 4.29 µM
5 | CCOC(=O)N1CCN(c2ncnc3c2oc2nc(C(C)C)c4c(c23)CCC4)CC1 | 19.4 µM
6 | O=C(COC(=O)c1cccnc1Nc1cccc(C(F)(F)F)c1)NCc1ccc2c(c1)OCO2 | 13.5 µM
7 | Cc1cc(C)cc(OC(=O)CS(=O)c2ccc(C(F)(F)F)cc2[N+](=O)[O-])c1 (configuration not stated) | 18.7 µM
8 | CCOC(=O)C(C(C)=O)c1c(Br)c(O)c(O)c2c(C(=O)c3ccc(C)cc3)coc12 (configuration not stated) | 7.17 µM
9 | Cc1cccnc1Nc1nc(-c2ccc(O)cc2O)cs1 | 10.3 µM
10 | COC(=O)c1c(C)n(-c2ccc(C)cc2)c2ccc(O)cc12 | 18.6 µM
11 | COC(=O)C1=C(O)/C(=C\c2ccc(CNC(=O)C(=O)Nc3ccc(C)c(C)c3)o2)N=C1C | 13.3 µM
12 | Cc1cc(S(=O)(=O)N2CCN(Cc3ccc4c(c3)OCO4)CC2)cc(C)c1N1CCCC1=O | 18.3 µM
13 | CCCCCCCCOC(=O)C1=C(C)Nc2nnnn2C1c1cccs1 (configuration not stated) | 6.74 µM
14 | CN1CCN(c2nc3ccccc3nc2C(C#N)C(=O)OC2CCCCC2)CC1 (configuration not stated) | 3.87 µM
15 | CCOC(=O)Cc1c(C)nc2c(-c3cccc(Br)c3)c[nH]n2c1=O | 3.01 µM
16 | CCc1[nH]nc2c1C(c1ccc(Br)s1)C(C#N)=C(N)O2 (configuration not stated) | 14 µM
17 | O=C(CC1CCCCC1)c1c(O)c2ccccc2oc1=O | 4.66 µM
18 | CCOc1cc(C(=O)CSc2nnc(CNc3ccc(Cl)cc3)o2)ccc1NC(=O)CC | 15.7 µM
19 | C=CCOC(=O)C1=C(C)NC(SCC(=O)Nc2ccc(C)c(Cl)c2)=C(C#N)C1c1ccco1 (configuration not stated) | 20.1 µM
20 | O=C(OCC(=O)N1CCN(C(=O)c2ccco2)CC1)c1cc(-c2ccc(Cl)c(Cl)c2Cl)nc2ccccc12 | 4.16 µM
21 | CC(C)Cn1c(N)c(C(=O)NCc2cccs2)c2nc3ccccc3nc21 | 10.5 µM
22 | Cc1cc(C)n(-c2nc(SCC(=O)N3CCCC3)c3c4c(sc3n2)CCCC4)n1 | 19.4 µM
23 | COc1cccc(C(=O)c2sc(NC(C)C)nc2N)c1 | 16.2 µM
24 | COc1cc(-c2nnc(COc3ccc4cc(Br)ccc4c3)o2)cc(OC)c1OC | 12.1 µM
25 | CC(=O)Nc1ccc(S(=O)(=O)N2CCN(c3nc(NC4CCCC4)c4ccccc4n3)CC2)cc1 | 4.96 µM
26 | CC(=O)C(C(C)=O)c1c(Cl)c(O)c(O)c2c(C(=O)c3ccccc3)coc12 | 5.38 µM

Row | Structure (SMILES) | EC50
27 | CC(=O)n1cc(-c2ccncc2)c2ccccc21 | > 10 µM (inactive)
28 | O=C(CSc1nnc(-c2ccccc2O)o1)Oc1ccc(OCc2ccccc2)cc1 | 10.1 µM
29 | O=C(c1nn2c(C(F)(F)F)cc(-c3ccco3)nc2c1Br)N1CCCc2ccccc21 | 14.8 µM
30 | CCC(CC)COC(=O)C(C#N)c1nc2ccccc2nc1N1CCN(CC)CC1 (configuration not stated) | 10.2 µM
31 | Oc1ccccc1-c1cc(-c2ccccc2Cl)[nH]n1 | 12.5 µM
32 | COC(=O)c1c(NC(=O)c2ccco2)sc(C(=O)Nc2ccc(F)cc2)c1C | 2.98 µM
33 | Oc1ccccc1NCC(O)Cn1ccc2ccccc21 (configuration not stated) | 8.76 µM
34 | O=C1c2[nH]nc(-c3ccccc3O)c2C(c2cccc(Cl)c2)N1Cc1ccco1 (configuration not stated) | 11 µM
35 | COc1ccc(S(=O)(=O)Nc2ccc(O)c3ccccc23)cc1 | 2.45 µM
36 | OCc1ccc(O)c2ncccc12 | 20.5 µM
37 | Cc1cc(/C=C2\C(=N)N3C(SCc4ccccc4)=NSC3=NC2=O)c(C)n1Cc1ccccc1 | 5.4 µM
38 | CCn1cc(C(=O)NCc2ccc3c(c2)OCO3)c(=O)c2cc(F)c(N3CCN(C(=O)c4ccco4)CC3)cc21 | 10.4 µM
39 | CCCCCCc1cc2cc(-c3nnc(-c4ccccc4)o3)c(=O)oc2cc1O | 3.5 µM
40 | Cc1ccc(C2Oc3ccccc3C3=C2C(c2cccs2)n2ncnc2N3)cc1 (configuration not stated) | 13.4 µM
41 | O=[N+]([O-])c1cccnc1N1CCC(c2cc(-c3cccc(C(F)(F)F)c3)n[nH]2)CC1 | 10.6 µM
42 | COc1ccc2cc3cc(C(=O)Nc4ccc5c(c4)OCO5)oc3nc2c1 | 4.64 µM
43 | CCN(CC)c1ccc2c(c1)oc(=O)c1c(Cl)cc(=O)oc12 | 2.05 µM
44 | CCc1ccc(-c2nc(CN3CCC(C(=O)N4CCN(c5ccccc5)CC4)CC3)c(C)o2)cc1 | 4.09 µM
45 | CCn1c2c(c3cc(Br)ccc31)CCC/C2=N\O | 15.2 µM
46 | COC(=O)Nc1ccc(S(=O)(=O)N2c3ccccc3CCC2C)cc1 (configuration not stated) | 9.54 µM
47 | CCCCCn1c(CN2CCN(c3cc(Cl)ccc3C)CC2)nc2c1c(=O)[nH]c(=O)n2C | 3.21 µM
48 | Brc1ccc(-c2csc(NNC3=NCCCCC3)n2)cc1 | > 10 µM (inactive)
49 | N=c1n(CCN2CCCCC2)c2ccccc2n1CC(O)c1cccc(Br)c1 (configuration not stated) | 9.51 µM
50 | N=c1c2c(-c3ccccc3)c(-c3ccccc3)n(Cc3ccco3)c2ncn1Cc1ccco1 | 1.82 µM
51 | O=S(=O)(CCN(CCS(=O)(=O)C(F)(F)F)CC1CCCO1)C(F)(F)F (configuration not stated) | 12.5 µM
52 | CC(Nc1nc(N2CCN(S(C)(=O)=O)CC2)nc2ccccc12)c1ccccc1 (configuration not stated) | 9.04 µM
